Among the data in ChEMBL document CHEMBL1158729, “Antioxidant phenolic glycosides from Moricandia arvensis” (J Nat Prod, 2005) are IC50, Trolox equivalent antioxidant capacity (TEAC) and Activity values, retold here.

What all share (format): functional
Assay [1] in a line: Antioxidant activity assessed as reduction of […]/ferricyanide complex after 20 mins. A digest of the protocol:
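Samples (0.02-1.0 mg) in water, mixed with […] phosphate buffer pH 6.6 and 1% potassium ferricyanide, 20 min at 50 °C. Reaction stopped with 10% TCA, centrifuged, and supernatant mixed with water and 0.1% FeCl3. A700 read against blank. Means of three independent samples fitted by linear regression. IC50 taken as the concentration giving an absorbance change of 0.50. α-Tocopherol and quercetin used as standards.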

Assay [2] can be described thus: Antioxidant activity assessed as ABTS radical scavenging activity after 15 mins by TEAC method. A digest of the protocol:
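ABTS radical cation formed from 7 mM ABTS with potassium persulfate (2.4 mM final), held 16 h dark at room temperature, then diluted with water to A734 0.700 ± 0.03. Samples in H2O-EtOH at 5-8 concentrations (0 to 20 µM final). A734 decrease read at 1, 2, 5, 10, 15 min, triplicate, with solvent blanks. Expressed as mM Trolox equivalent to 1.0 mM or 1 mg/mL sample.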

In assay [3] the test system is Radical scavenging activity. Description: Antioxidant activity assessed as DPPH radical scavenging activity at 15 ug/mL after 30 to 45 mins. The procedure, abridged: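 Sample added to freshly prepared 0.004% DPPH in MeOH (final-volume ratio 50:950 µL), vortexed 15 s. Absorbance at 515 nm read at room temperature after 30-45 min, once steady state was reached. Triplicate. % inhibition = (1 − As/A0) × 100 against control. α-Tocopherol and quercetin used as standards.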
For orientation: Loss of DPPH colour is used to gauge radical scavenging.

Converted amounts (≈) assume the structure as drawn. The source made the active and inactive calls. The calls are words filed in the database; no cut-off is given here.

Usually IC50 stands for the point on the concentration scale where inhibition reaches its midpoint. For the compound `O=C(/C=C/c1ccc(O[C@@H]2O[C@H](CO)[C@@H](O)[C@H](O)[C@H]2O)c(O)c1)O[C@@H]1O[C@H](CO)[C@@H](O)[C@H](O)[C@H]1O`, the concentration for half-maximal inhibition (IC50) in assay [1] is 95.9 µg/mL (≈ 190 µM). Further, in assay [2], the Trolox equivalent antioxidant capacity (TEAC) is 1.06 mM.
With `O=C(/C=C/c1ccc(O)c(O)c1)O[C@@H]1O[C@H](CO)[C@@H](O)[C@H](O)[C@H]1O`, in assay [1], the IC50 came out at 33.5 µg/mL (≈ 97.9 µM). Moreover, in assay [3], the Activity was found to be 72%. Moreover, the Trolox equivalent antioxidant capacity (TEAC) in assay [2] came to 1.91 mM.
Take `O=c1c(O)c(-c2ccc(O)c(O)c2)oc2cc(O)cc(O)c12` [QUERCETIN]: the 50% inhibitory concentration (IC50) in assay [1] is 24.4 µg/mL (≈ 80.7 µM). Also, the Activity is 87% in assay [3] and 4.26 mM in assay [2].
For `COC(=O)/C=C/c1ccc(O[C@@H]2O[C@H](CO)[C@@H](O)[C@H](O)[C@H]2O)c(O)c1`, in assay [1], the IC50 came out at 486.2 µg/mL (≈ 1360 µM). Besides, in assay [2], the Trolox equivalent antioxidant capacity (TEAC) was found to be 0.89 mM.
With `O=C(O[C@@H]1O[C@H](CO)[C@@H](O)[C@H](O)[C@H]1O)c1ccc(O)cc1`, the outcome in assay [1] and in assay [2] was inactive.
For `COC(=O)/C=C/c1cc(O)cc(O[C@@H]2O[C@H](CO)[C@@H](O)[C@H](O)[C@H]2O)c1`, the IC50 in assay [1] was 630.8 µg/mL (≈ 1770 µM). In addition, in assay [2], the Trolox equivalent antioxidant capacity (TEAC) worked out at 0.35 mM.
Take `C[C@@H]1O[C@@H](Oc2cc(O)c3c(=O)c(O[C@@H]4O[C@H](CO)[C@@H](O)[C@H](O)[C@H]4O)c(-c4ccc(O[C@@H]5O[C@H](CO)[C@@H](O)[C@H](O)[C@H]5O)c(O)c4)oc3c2)[C@H](O)[C@H](O)[C@H]1O` [MORICANDIN]: the IC50 in assay [1] was found to be 48.1 µg/mL (≈ 62.3 µM). Also, the Activity in assay [3] amounted to 60%. Further, in assay [2], the Trolox equivalent antioxidant capacity (TEAC) came out at 1.23 mM.
As to `Cc1c(C)c2c(c(C)c1O)CC[C@@](C)(CCC[C@H](C)CCC[C@H](C)CCCC(C)C)O2` [ALPHA-TOCOPHEROL], in assay [1], the IC50 was 106.9 µg/mL (≈ 248 µM). The Activity in assay [3] was determined as 87%.
With `OC[C@H]1O[C@@H](OCCc2ccccc2)[C@H](O)[C@@H](O)[C@@H]1O`, the result in assay [1] and in assay [2] was inactive.
In the case of `O=C(O[C@@H]1O[C@H](CO)[C@@H](O)[C@H](O)[C@H]1O)c1ccc(O[C@@H]2O[C@H](CO)[C@@H](O)[C@H](O)[C@H]2O)cc1`, the half-maximal inhibitory concentration (IC50) in assay [1] was 735.4 µg/mL (≈ 1590 µM). Also, in assay [2], the Trolox equivalent antioxidant capacity (TEAC) was found to be 0.28 mM.
